Results taken from paper PMC9732819 (ACS Chemical Neuroscience, 2022).

Columns and labels:
potassium channel = details: read-out: in vitro IC50; electrophysiology; cited from earlier work
[1] = test system: voltage-gated K^+ channels; experiment: dynamic brain PET imaging and pharmacokinetic modeling in nonhuman primates; assay type: in vivo, rhesus macaques
Method in brief: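 Two male rhesus macaques (10 and 14 years; one with a prior craniotomy injury) each had two baseline scans. Tracer (291.5–330.1 MBq; 90.3–247.5 GBq/μmol) was infused over 3 min into the saphenous vein, followed by a saline flush, with 180 min list-mode PET/CT under isoflurane. Ten regional TACs were taken in MRI-template space. 1T and 2T models with metabolite-corrected input gave K1 and VT (AIC comparison), with Logan and MA1 also tested.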

[2] = test system: voltage-gated K^+ channels; experiment: PET imaging and ex vivo γ counting of brain and blood in healthy rats; parameters: species or system Sprague Dawley rats
Method in brief: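 Six–eight-week-old male and female Sprague Dawley rats received ~14.8 MBq tracer by tail vein, alone or with 5 mg/kg cold test compound (5–10 mg/kg in the ex vivo legend), in saline containing ≤10% […]. Rats underwent 60 min PET/CT under 2% isoflurane. Blood (cardiac puncture) and brain were then collected, weighed and γ-counted to give SUV ratios. Imaging used 4 rats; γ-counting used 15. Data are mean ± SD.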

[3] = arterial blood and radiometabolite analysis in nonhuman primates; assay type: in vivo, rhesus macaques
Method in brief: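 Rhesus macaques were sedated with ketamine/xylazine IM and kept on isoflurane. Arterial blood was sampled manually via a posterior tibial catheter throughout PET to measure whole-blood and plasma radioactivity. Plasma from 3–120 min was filtered through a 10K filter (21 000 rcf, 8 °C, 15 min) and run on C18 radioHPLC in pH 12 phosphate/NaOH:MeCN 96:4 to obtain the parent fraction. Plasma-free fraction was measured in triplicate.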

[4] = test system: voltage-gated K^+ channels; experiment: Guo graphical comparison of regional VT between tracers in nonhuman primates; assay type: in vivo, rhesus macaques; details: for slope of VT correlation plot (Guo method; in vivo affinity ratio): both monkeys combined
Method in brief: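 Per animal, regional VT of the test tracer (mean of two baseline scans) was regressed against regional VT of each reference 4-aminopyridine tracer. Linearity indicated a shared target, the y-intercept sign indicated relative signal-to-noise, and the slope with measured plasma-free fractions gave the in vivo affinity ratio. Pearson r was used, with Fisher-transformation t-distribution p-values for the regression and intercept.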

SMILES | IC50 (potassium channel) [µM] | visibility of minor focal brain lesion on PET images ([1]; monkey 2 (M2), craniotomy site) | whole brain SUV ([1]; monkey brain, 3 min) | K1 (rate constant for transfer from plasma to brain tissue) ([1]; monkey whole brain, 1T2k1v model) [mL/min/cc] | total volume of distribution (VT) ([1]; striatum, monkey 1, 1T2k1v) [mL/cc] | total volume of distribution (VT) ([1]; striatum, monkey 2, 1T2k1v) [mL/cc] | total volume of distribution (VT) ([1]; white matter, monkey 1, 1T2k1v) [mL/cc] | total volume of distribution (VT) ([1]; white matter, monkey 2, 1T2k1v) [mL/cc] | increase of whole brain to blood SUVR, coinjection group vs baseline group ([2]; 60 min, p = 0.017) [%] | time of peak radioactivity in the brain ([2]; PET brain time-activity curve) [min] | fraction unbound ([3]; male, rhesus monkey, arterial plasma) | time for WB to PL ratio to reach a plateau ([3]; monkey arterial blood) [min] | activity attributable to parent tracer in plasma (radioHPLC) ([3]; monkey arterial plasma, after 90 min) [%] | WB to PL radioactivity concentration ratio ([3]; monkey, 1 min postinjection, across all studies) | slope of VT correlation plot (Guo method; in vivo affinity ratio) ([4]; vs [^11C]3MeO4AP, p < 0.0001) | intercept of Guo plot (relative specific binding) ([4]; vs [^11C]3MeO4AP, p = 0.31) | slope of VT correlation plot (Guo method; in vivo affinity ratio) ([4]; vs [^18F]3F4AP, p = 0.0001) | intercept of Guo plot (relative specific binding) ([4]; vs [^18F]3F4AP, p = 0.91)
Cc1cnccc1N [3Me4AP, 3-methyl-4-aminopyridine] | 40 |  |  |  |  |  |  |  |  |  |  |  |  |  |  |  |  | 
[11CH3]c1cnccc1N [[^11C]3Me4AP, 3-[^11C]Methyl-4-aminopyridine] |  | not visible | 0.7 | ~0.035 | 4.67 | 4.68 | 3.61 | 3.78 | 43 | ≤ 3 | 0.94 ± 0.03 | ≤ 1 | ~90 | 1.28 ± 0.01 | 0.73 | 0.67 | 1.93 | 0.10
